Reference: ChEMBL document CHEMBL1143199, “Discovery and SAR of hydrazide antagonists of the pituitary adenylate cyclase-activating polypeptide (PACAP) receptor type 1 (PAC1-R)” (Bioorg Med Chem Lett, 2008)
Activity calls are given as the source filed them. No cut-off for these calls is given here.

What was measured:
[1] = target: T1, Pituitary adenylate cyclase-activating polypeptide type I receptor (Homo sapiens, UniProt P41586); assay: Displacement of [125I]PACAP27 from PAC1R expressed in HEK293f cells; format: cell-based
Summary of the method: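 Membranes from HEK293f cells expressing PAC1R (5 lg protein) incubated with 0.2 nM ¹²⁵I-PACAP27 in 50 mM Tris–HCl pH 7.4, 5 mM MgCl₂, 20 min at 37 °C; nonspecific binding with 300 nM unlabeled PACAP38. Terminated by filtration through PEI-soaked GF/B filters, three ice-cold buffer washes, radioactivity counted; Ki reported.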

[2] = target: T1, Pituitary adenylate cyclase-activating polypeptide type I receptor; assay: Displacement of [125I]PACAP27 from PAC1R expressed in HEK293f cells at 3 uM; format: cell-based
Target sequence in this assay (P41586 21-468 limits assumed): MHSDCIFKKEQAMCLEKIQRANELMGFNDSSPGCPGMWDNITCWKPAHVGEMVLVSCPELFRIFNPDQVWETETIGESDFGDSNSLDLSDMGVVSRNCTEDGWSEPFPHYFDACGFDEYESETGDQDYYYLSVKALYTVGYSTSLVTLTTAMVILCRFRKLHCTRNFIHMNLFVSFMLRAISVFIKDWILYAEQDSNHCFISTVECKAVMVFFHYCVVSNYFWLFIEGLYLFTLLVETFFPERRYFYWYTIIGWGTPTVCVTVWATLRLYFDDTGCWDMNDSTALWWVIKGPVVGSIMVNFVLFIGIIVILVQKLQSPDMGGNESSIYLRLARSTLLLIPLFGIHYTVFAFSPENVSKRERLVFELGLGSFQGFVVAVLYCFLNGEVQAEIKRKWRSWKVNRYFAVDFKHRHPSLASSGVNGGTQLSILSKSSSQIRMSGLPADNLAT

[3] = target: T2, Pituitary adenylate cyclase-activating polypeptide type I receptor (Rattus norvegicus) (UniProt P32215); assay: Antagonist activity at PAC1R in rat AR42J cells assessed as PACAP-induced calcium mobilization by FLIPR assay; format: functional, cell-based; conditions: AR-42J
T2 sequence (whole entry): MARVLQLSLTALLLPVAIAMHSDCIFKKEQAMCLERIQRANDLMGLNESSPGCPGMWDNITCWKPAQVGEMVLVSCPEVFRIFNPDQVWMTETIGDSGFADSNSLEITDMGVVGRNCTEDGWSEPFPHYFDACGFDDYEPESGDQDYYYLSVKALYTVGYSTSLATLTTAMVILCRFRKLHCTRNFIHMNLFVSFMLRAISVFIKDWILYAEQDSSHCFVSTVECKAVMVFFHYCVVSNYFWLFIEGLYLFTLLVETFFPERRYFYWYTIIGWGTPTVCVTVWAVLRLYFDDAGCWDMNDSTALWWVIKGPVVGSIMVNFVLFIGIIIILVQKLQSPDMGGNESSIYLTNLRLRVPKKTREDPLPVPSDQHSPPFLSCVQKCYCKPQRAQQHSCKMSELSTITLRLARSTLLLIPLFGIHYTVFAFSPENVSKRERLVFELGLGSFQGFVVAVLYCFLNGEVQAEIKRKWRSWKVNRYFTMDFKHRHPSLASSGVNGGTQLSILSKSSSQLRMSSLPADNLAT
Summary of the method: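 Cells loaded with Fluo-4AM for 2 h, preincubated with compounds 30 min at room temperature, then challenged with 2 nM PACAP-27; intracellular calcium changes monitored by FLIPR; Kb calculated.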

Row | SMILES | Ki [1] [nM] | Activity [2] [%] | also measured
1 | O=C(N/N=C/c1cccc(OCc2cccc(C(F)(F)F)c2)c1)c1ccc(O)c(Cl)c1 | 554 | – | –
2 | COc1cc(/C=N/NC(=O)c2ccc(O)cc2)cc(OC)c1OCc1ccc(C(C)C)cc1 | – | 22 | –
3 | COc1cc(/C=N/NC(=O)c2cccc(Cl)c2)cc(OC)c1OCc1ccc(C(C)C)cc1 | – | – | Activity [1]: inactive
4 | O=C(N/N=C/c1ccc(COc2ccccc2)cc1)c1ccc(O)c(Cl)c1 | – | 41 | –
5 | COc1cc(/C=N/NC(=O)c2ccc(O)c(Cl)c2)cc(OC)c1OCc1cccc(C(F)(F)F)c1 | 204 | – | –
6 | COc1cc(/C=N/NC(=O)c2ccc(O)c(Cl)c2)cc(OC)c1OCc1ccc(C(C)C)cc1 | 56 | – | Kb [3]: 200 nM
7 | O=C(N/N=C/c1cccc2c1ccn2Cc1ccccc1)c1ccc(O)c(Cl)c1 | – | 55 | –
8 | O=C(N/N=C/c1cccc(COc2cccc(C(F)(F)F)c2)c1)c1ccc(O)c(Cl)c1 | 274 | – | –
9 | COc1cc(/C=N/NC(=O)c2ccc(O)c(Cl)c2)cc(OC)c1OCc1ccc(C(F)(F)F)cc1 | 140 | – | –
10 | COc1cc(C(=O)NNC(=O)c2ccc(O)c(Cl)c2)cc(OC)c1OCc1ccc(C(C)C)cc1 | – | 40 | –
11 | COc1cc(/C=N/NC(=O)c2ccc(O)c(Cl)c2)cc(OCc2cccc(C(F)(F)F)c2)c1OC | – | – | Activity [1]: inactive
12 | CC(=O)Nc1ccc(COc2ccc(/C=N/NC(=O)c3ccc(O)c(Cl)c3)cc2)cc1 | – | – | Activity [1]: inactive
13 | O=C(N/N=C/c1cccc(COc2ccc(C(F)(F)F)cc2)c1)c1ccc(O)c(Cl)c1 | 241 | – | –
14 | COc1cc(/C=N/NC(=O)c2ccc(O)c(Cl)c2)cc(OCc2c(C)c(C)cc(C)c2C)c1OC | 167 | – | –
15 | CNC(=O)c1ccc(COc2ccc(/C=N/NC(=O)c3ccc(O)c(Cl)c3)cc2OC)cc1 | – | 36 | –
16 | O=C(N/N=C/c1ccc(OCc2cccc(C(F)(F)F)c2)cc1)c1ccc(O)c(Cl)c1 | 537 | – | –

Row | SMILES | Ki [1] [nM] | Activity [2] [%] | also measured
17 | COc1cc(/C=N/NC(=O)c2ccc(O)c(Cl)c2)ccc1OCc1ccc(C(F)(F)F)cc1 | – | 50 | –
18 | COc1cc(C(=O)N/N=C/c2cc(OC)c(OCc3ccc(C(C)C)cc3)c(OC)c2)ccc1O | – | 44 | –
19 | COc1cc(/C=N/NC(=O)c2ccc(O)c(Cl)c2)ccc1OCc1ccc(C(C)C)cc1 | – | – | Activity [1]: inactive
20 | O=C(N/N=C/c1ccc(OCc2ccc(C(F)(F)F)cc2)cc1)c1ccc(O)c(Cl)c1 | – | 43 | –
21 | COc1cc(/C=N/NC(=O)c2ccc(O)c(Cl)c2)ccc1OCc1cccc(C(F)(F)F)c1 | 404 | – | –
22 | COc1cc(/C=N/NC(=O)c2ccc(O)c(Cl)c2)cc(OC)c1OCc1ccc(NC(C)=O)cc1 | – | 43 | –
23 | COc1cc(/C=N/NC(=O)c2ccc(O)c(Cl)c2)cc(OC)c1OCc1ccccc1 | 185 | – | –
24 | COc1cc(-c2nnc(-c3ccc(O)c(Cl)c3)s2)cc(OC)c1OCc1ccc(C(C)C)cc1 | – | – | Activity [1]: inactive
25 | COc1cc(-c2nnc(-c3ccc(O)c(Cl)c3)o2)cc(OC)c1OCc1ccc(C(C)C)cc1 | – | – | Activity [1]: inactive
26 | COc1cc(CNNC(=O)c2ccc(O)c(Cl)c2)cc(OC)c1OCc1ccc(C(C)C)cc1 | – | 46 | –
27 | O=C(N/N=C/c1ccc(OCc2ccccc2)cc1)c1ccc(O)c(Cl)c1 | 522 | – | –
28 | COc1cc(/C=N/NC(=O)c2ccc3[nH]ncc3c2)cc(OC)c1OCc1ccc(C(C)C)cc1 | – | – | Activity [1]: inactive
29 | COc1cc(/C=N/NC(=O)c2ccc(O)c(Cl)c2)cc(OCc2ccc(C(C)C)cc2)c1OC | 152 | – | –
30 | O=C(N/N=C/c1cccc2c1ccn2Cc1ccc(OCc2ccccc2)cc1)c1ccc(O)c(Cl)c1 | – | 51 | –
31 | O=C(N/N=C/c1cccc2c1ccn2Cc1cccc(C(F)(F)F)c1)c1ccc(O)c(Cl)c1 | 85 | – | –
32 | COc1cc(/C=N/NC(=O)c2ccc(O)c(Cl)c2)ccc1OCc1ccc(NC(C)=O)cc1 | – | 34 | –
